Measurements pooled from the literature.
Protocols differ between the studies behind these lines.
PPARA: Peroxisome proliferator-activated receptor alpha (PPARA, Homo sapiens, UniProt Q07869)
Tumor necrosis factor receptor superfamily member 9: Tumor necrosis factor receptor superfamily member 9 (Homo sapiens, UniProt Q07011)
gag-pol integrase: Gag-Pol polyprotein, integrase (gag-pol, Human immunodeficiency virus 1, UniProt P12497)
CYP2D6: Cytochrome P450 2D6 (CYP2D6, Homo sapiens, UniProt P10635)

SMILES | target | assay | system | conditions | quantity | result
O=S(=O)(O)C(F)(F)C(F)(F)C(F)(F)C(F)(F)C(F)(F)C(F)(F)C(F)(F)C(F)(F)F | PPARA | reporter gene, agonist, luciferase | – | – | EC50 | 24000 nM
CCCC[C@@H]1NC(=O)[C@H](Cc2ccc(O)cc2)NC(=O)[C@@H]2CCCN2C(=O)[C@H](CC(=O)O)NC(=O)[C@H](C)NC(=O)[C@H](Cc2ccccc2)NC(=O)[C@@H]2CSCCC(=O)N3CN(CN(C3)C(=O)CCSC[C@H](NC(C)=O)C(=O)N[C@@H](CC(C)(C)C)C(=O)N[C@@H](CCC(=O)O)C(=O)N[C@@H](CCC(=O)O)C(=O)N[C@H](CCCCNC(=O)CCc3cn(CCOCCOCCOCCOCCOCCC(=O)N[C@H]4CSCCC(=O)N5CN6CN(C5)C(=O)CCSC[C@H](NC(=O)[C@@H](CC(=O)O)NC(=O)[C@H](Cc5cccc7ccccc57)NC(=O)[C@@H]5CCCN5C4=O)C(=O)N[C@@H](CCSC)C(=O)N[C@@H](CCCCNC(=N)N)C(=O)N[C@@H](CC(=O)O)C(=O)N[C@@H](Cc4c[nH]c5ccccc45)C(=O)N[C@@H](CO)C(=O)N[C@@H]([C@@H](C)O)C(=O)N4CCC[C@H]4C(=O)N4C[C@H](O)C[C@H]4C(=O)N[C@@H](Cc4c[nH]c5ccccc45)C(=O)N[C@H](C(N)=O)CSCCC6=O)nn3)C(=O)N3CCC[C@H]3C(=O)N[C@@H](Cc3ccc(O)cc3)C(=O)N2)C(=O)CCSC[C@@H](C(N)=O)NC1=O | Tumor necrosis factor receptor superfamily member 9 | binding, SPR | – | – | Kd | 9.6 nM
Cc1cc(SCc2sc(-c3ccc(C(F)(F)F)c(F)c3)nc2C)ccc1OCC(=O)O | PPARA | reporter gene, agonist, luciferase | – | – | EC50 | 1300 nM
O=C(O)[C@H](Cc1ccc2ccccc2c1)NC(=O)C1(c2ccc3ccccc3c2)CCN(CCC(F)(F)F)CC1 | gag-pol integrase | enzyme activity, inhibitor, TR-FRET | – | – | IC50 | 180000 nM
CC(C)C[C@H](NC(=O)[C@H](CCCCN)NC(=O)[C@@H]1CCCN1C(=O)[C@@H](N)CCCNC(=N)N)C(=O)N[C@@H](CCCCN)C(=O)O | Alpha-1B adrenergic receptor (ADRA1B, Homo sapiens, UniProt P35368) | cell-free assay, radioligand | – | – | Ki | 2900 nM
O=C(O)[C@H](Cc1ccccc1)NC(=O)C1(c2ccc3ccccc3c2)CCN(Cc2ccccc2)CC1 | gag-pol integrase | enzyme activity, inhibitor, TR-FRET | – | – | IC50 | 353000 nM
O=C(O)c1cc[c]([Hg][Cl])cc1 | Beta-lactamase TEM (bla, Escherichia coli, UniProt P62593) | enzyme activity, inhibitor | – | – | IC50 | > 30000 nM
Cc1c(Cc2ccc(C(F)(F)F)nc2)c[nH]c1C(=O)NC(C)c1cn[nH]c1 (stereo not shown) | CYP2D6 | enzyme activity, inhibitor | human, liver microsomes | – | IC50 | 750 nM
O=S(=O)(O)C(F)(F)C(F)(F)C(F)(F)C(F)(F)C(F)(F)C(F)(F)F | PPARA | reporter gene, agonist, luciferase | – | – | EC50 | 61000 nM
CC(=O)N[C@@H](CC(C)C)C(=O)N[C@@H](CC(C)C)C(=O)N[C@@H](CC(C)C)C(=O)N[C@@H](CCCN=C(N)N)C(=O)N[C@H](C(=O)N[C@@H](CCCCN)C(=O)N[C@@H](CCCN=C(N)N)C(N)=O)C(C)C | Neuroendocrine convertase 2 (Homo sapiens, UniProt P16519) | enzyme activity, inhibitor | – | – | Ki | 500 nM
CC(C)C[C@H](NC(=O)[C@H](Cc1ccccc1)NC(=O)[C@H](Cc1ccc(O)cc1)NC(=O)CNC(=O)[C@H](CCCCN)NC(=O)[C@H](CO)NC(=O)[C@H](CCC(N)=O)NC(=O)CNC(=O)[C@@H](NC(=O)[C@H](CO)NC(=O)[C@@H]1CCCN1C(=O)[C@H](CO)NC(=O)[C@H](CCC(N)=O)NC(=O)[C@H](Cc1ccc(O)cc1)NC(=O)[C@H](CCC(=O)O)NC(=O)[C@H](C)NC(=O)[C@H](CCCCN)NC(=O)[C@@H](N)Cc1ccccc1)C(C)C)C(=O)N[C@@H](Cc1ccccc1)C(=O)N[C@@H](CCCNC(=N)N)C(=O)N1CCC[C@H]1C(=O)N[C@@H](CCCNC(=N)N)C(=O)N[C@@H](CC(N)=O)C(N)=O | Neuromedin-U receptor 2 (NMUR2, Homo sapiens, UniProt Q9GZQ4) | ligand displacement, radioligand | – | cell membranes | IC50 | 0.04 nM
O=C(O)[C@H](Cc1ccc2ccccc2c1)NC(=O)C1(c2ccc(-c3ccccc3)cc2)CCN(CCC(F)(F)F)CC1 | gag-pol integrase | enzyme activity, inhibitor, TR-FRET | – | – | IC50 | 93500 nM
CCCC[C@@H]1NC(=O)[C@H](Cc2ccc(O)cc2)NC(=O)[C@@H]2CCCN2C(=O)[C@H](CC(=O)O)NC(=O)[C@H](C)NC(=O)[C@H](Cc2ccccc2)NC(=O)[C@@H]2CSCCC(=O)N3CN(CN(C3)C(=O)CCSC[C@@H](C(=O)N[C@@H](C)C(N)=O)NC1=O)C(=O)CCSC[C@H](NC(C)=O)C(=O)N[C@@H](CC(C)(C)C)C(=O)N1CCC[C@H]1C(=O)N[C@@H](CCC(=O)O)C(=O)N[C@H](CCCCNC(=O)CCc1cn(CCOCCOCCOCCOCCOCCC(=O)NCCCC[C@H]3NC(=O)[C@H](Cc4cccc5ccccc45)NC(=O)[C@@H]4CCCN4C(=O)[C@@H](NC(C)=O)CSCCC(=O)N4CN5CN(C4)C(=O)CCSC[C@H](NC3=O)C(=O)N[C@@H](CCSC)C(=O)N[C@@H](CCCCNC(=N)N)C(=O)N[C@@H](Cc3c[nH]cn3)C(=O)N[C@@H](Cc3c[nH]c4ccccc34)C(=O)N[C@@H](CO)C(=O)N[C@@H]([C@@H](C)O)C(=O)N3CCC[C@H]3C(=O)N3C[C@H](O)C[C@H]3C(=O)N[C@@H](Cc3c[nH]c4ccccc34)C(=O)N[C@H](C(N)=O)CSCCC5=O)nn1)C(=O)N1CCC[C@H]1C(=O)N[C@@H](Cc1ccc(O)cc1)C(=O)N2 | Tumor necrosis factor receptor superfamily member 9 | binding, SPR | – | – | Kd | 3.2 nM
c1ccc(-c2c[nH]c3ncnc(N4CCOCC4)c23)cc1 | Serine/threonine-protein kinase 4 (STK4, Homo sapiens, UniProt Q13043) | enzyme activity, inhibitor, ADP detection | – | – | IC50 | 35 nM
Cc1c(C2(c3ccc(C(F)(F)F)nc3)CC2)c[nH]c1C(=O)NC(C)c1nc[nH]n1 (stereo not shown) | CYP2D6 | enzyme activity, inhibitor | human, liver microsomes | – | IC50 | 17000 nM
CCCC[C@@H]1NC(=O)[C@H](Cc2ccc(O)cc2)NC(=O)[C@@H]2CCCN2C(=O)[C@H](CC(N)=O)NC(=O)[C@H](C)NC(=O)[C@H](Cc2ccccc2)NC(=O)[C@@H]2CSCCC(=O)N3CN(CN(C3)C(=O)CCSC[C@H](NC(C)=O)C(=O)N[C@@H](CC(C)(C)C)C(=O)N3CCC[C@H]3C(=O)N[C@@H](CCC(=O)O)C(=O)N[C@H](CCCCNC(=O)CCc3cn(CCOCCOCCOCCOCCOCCC(=O)N[C@H]4CSCCC(=O)N5CN6CN(C5)C(=O)CCSC[C@H](NC(=O)[C@@H](CC(=O)O)NC(=O)[C@H](Cc5cccc7ccccc57)NC(=O)[C@@H]5CCCN5C4=O)C(=O)N[C@@H](CCSC)C(=O)N[C@@H](CCCCNC(=N)N)C(=O)N[C@@H](CC(=O)O)C(=O)N[C@@H](Cc4c[nH]c5ccccc45)C(=O)N[C@@H](CO)C(=O)N[C@@H]([C@@H](C)O)C(=O)N4CCC[C@H]4C(=O)N4C[C@H](O)C[C@H]4C(=O)N[C@@H](Cc4c[nH]c5ccccc45)C(=O)N[C@H](C(N)=O)CSCCC6=O)nn3)C(=O)N3CCC[C@H]3C(=O)N[C@@H](Cc3ccc(O)cc3)C(=O)N2)C(=O)CCSC[C@@H](C(N)=O)NC1=O | Tumor necrosis factor receptor superfamily member 9 | binding, SPR | – | – | Kd | 878 nM
[Cd+2] | Protein phosphatase 1A (PPM1A, Homo sapiens, UniProt P35813, D239A) | enzyme activity, inhibitor, absorbance | – | pH 8 | Ki | 5220 nM
CCCC[C@@H]1NC(=O)[C@H](Cc2ccc(O)cc2)NC(=O)[C@@H]2CCCN2C(=O)[C@H](CC(=O)O)NC(=O)[C@H](C)NC(=O)[C@H](Cc2ccccc2)NC(=O)[C@@H]2CSCCC(=O)N3CN(CN(C3)C(=O)CCSC[C@@H](C(=O)N[C@@H](C)C(N)=O)NC1=O)C(=O)CCSC[C@H](NC(C)=O)C(=O)N[C@@H](CC(C)(C)C)C(=O)N1CCC[C@H]1C(=O)N[C@@H](CCC(=O)O)C(=O)N[C@H](CCCCNC(=O)CCc1cn(CCOCCOCCOCCOCCOCCC(=O)N[C@H]3CSCCC(=O)N4CN5CN(C4)C(=O)CCSC[C@H](NC(=O)[C@@H](CCC(=O)O)NC(=O)[C@H](Cc4cccc6ccccc46)NC(=O)[C@@H]4CCCN4C3=O)C(=O)N[C@@H](CC(C)C)C(=O)N[C@@H](CCCCNC(=N)N)C(=O)N[C@@H](CC(=O)O)C(=O)N[C@@H](Cc3c[nH]c4ccccc34)C(=O)N[C@@H](CO)C(=O)N[C@@H]([C@@H](C)O)C(=O)N3CCC[C@H]3C(=O)N3C[C@H](O)C[C@H]3C(=O)N[C@@H](Cc3c[nH]c4ccccc34)C(=O)N[C@H](C(N)=O)CSCCC5=O)nn1)C(=O)N1CCC[C@H]1C(=O)N[C@@H](Cc1ccc(O)cc1)C(=O)N2 | Tumor necrosis factor receptor superfamily member 9 | binding, SPR | – | – | Kd | 8.4 nM
Clc1ccc(N2CCN(Cc3c[nH]c4ncccc34)CC2)cc1 | D(2) dopamine receptor (Drd2, Rattus norvegicus, UniProt P61169) | ligand displacement, radioligand | – | cell membranes | Ki | 656 nM
O=C(O)C(F)(F)C(F)(F)C(F)(F)C(F)(F)C(F)(F)C(F)(F)F | PPARA | reporter gene, agonist, luciferase | – | – | EC50 | 45000 nM
O=C(Cc1ccccc1)N[C@H](C(=O)O)[C@@H]1N=C(C(=O)O)C(CSC(C(=O)O)c2ccccc2)CS1 (stereo partly shown) | Metallo-beta-lactamase VIM-2 (VIM-2, Escherichia coli, UniProt Q5U7L7) | enzyme activity, inhibitor, absorbance | – | – | IC50 | 65600 nM
CC(c1ccccc1)n1cc(-c2ncccn2)c(=O)[nH]c1=O (stereo not shown) | Hepatocyte growth factor receptor (MET, Homo sapiens, UniProt P08581) | binding | – | – | Kd | 2510 nM
